From ChEMBL document CHEMBL1145833, “Studies on the synthesis and biological properties of non-carrier-added [(125)I and (131)I]-labeled arylalkylidenebisphosphonates: potent bone-seekers for diagnosis and therapy of malignant osseous lesions” (J Med Chem, 2003)

What was measured:
Settings in all cases: in vivo
Mus musculus [1] = organism: Mus musculus; experiment: Distribution of compound in lungs tissue of mice after 24 hr injection time was determined; format: ADME, organism-based, Lung
Summary of the method: (§1)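 Healthy athymic nude mice (balb/c nu/nu, 20–25 g, both sexes) received 50–400 KBq radioiodinated bisphosphonate in 100 µL phosphate buffer pH 6–7 by tail-vein injection. Three animals were sacrificed per time point. Tissues were excised, weighed and gamma-counted. Values are % injected dose per gram tissue, mean ± 1 SD, n = 3.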

Mus musculus [2] = organism: Mus musculus; experiment: Distribution of compound in skull tissue of mice after 24 hr injection time was determined; format: ADME, organism-based; summary of the method: as §1
Mus musculus [3] = organism: Mus musculus; experiment: Distribution of compound in kidneys tissue of mice after 24 hr injection time was determined; format: ADME, organism-based, Kidney; summary of the method: as §1
Mus musculus [4] = organism: Mus musculus; experiment: Distribution of compound in liver tissue of mice after 24 hr injection time was determined; format: ADME, organism-based; summary of the method: as §1
Mus musculus [5] = organism: Mus musculus; experiment: Distribution of compound in heart tissue of mice after 24 hr injection time was determined; format: ADME, organism-based; summary of the method: as §1
Mus musculus [6] = organism: Mus musculus; experiment: Distribution of compound in intestine tissue of mice after 24 hr injection time was determined; format: ADME, organism-based; summary of the method: as §1
Mus musculus [7] = organism: Mus musculus; experiment: Distribution of compound in spleen tissue of mice after 24 hr injection time was determined; format: ADME, organism-based; summary of the method: as §1
Mus musculus [8] = organism: Mus musculus; experiment: Distribution of compound in stomach tissue of mice after 24 hr injection time was determined; format: ADME, organism-based; summary of the method: as §1
Mus musculus [9] = organism: Mus musculus; experiment: Distribution of compound in thyroid tissue of mice after 24 h injection time was determined; format: ADME, organism-based, Thyroid gland
Summary of the method: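 Healthy athymic nude balb/c nu/nu mice (20–25 g) received 50–400 KBq radioiodinated bisphosphonate in 100 μL phosphate buffer, pH 6–7, by tail-vein injection. Three animals were sacrificed per time point. Thyroid-containing tissue was excised, weighed and gamma-counted. Values are % of injected dose, mean ± 1 SD of three mice.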

Mus musculus [10] = organism: Mus musculus; experiment: Distribution of compound in blood tissue of mice after 24 hr injection time was determined; format: ADME, organism-based; summary of the method: as §1
Mus musculus [11] = organism: Mus musculus; experiment: Distribution of compound in femur tissue of mice after 24 hr injection time was determined; format: ADME, organism-based; summary of the method: as §1

Which Injected (Mus musculus [1]) does the source give for `O=P(O)(O)C(CCc1cccc(I)c1)P(=O)(O)O` here?
The Injected was 0.21%.

And the Injected (Mus musculus [2])?
Its Injected is 10.36%.

What about the Injected (Mus musculus [3]) of the same compound?
The Injected was 0.85%.

What about the Injected (Mus musculus [4]) of the same compound?
Its Injected is 0.35%.

What about the Injected (Mus musculus [5]) of the same compound?
The Injected was 0.06%.

And the Injected (Mus musculus [6])?
Its Injected is 0.05%.

And the Injected (Mus musculus [7])?
Its Injected is 0.17%.

And the Injected (Mus musculus [8])?
The Injected was 0.04%.

What about the Injected (Mus musculus [9]) of the same compound?
The Injected was 0.02%.

What about the Injected (Mus musculus [10]) of the same compound?
The Injected was 0.02%.

What about the Injected (Mus musculus [11]) of the same compound?
The Injected was 8.84%.
